From ChEMBL document CHEMBL1145096, “Synthesis and cytotoxic activity of two novel 1-dodecylthio-2-decyloxypropyl-3-phosphatidic acid conjugates with gemcitabine and cytosine arabinoside” (J Med Chem, 2003)

Key:
[1] = test system: HL-60; assay: Inhibitory activity against HL-60 (human, promyelocytic leukemia) cell line; type: functional, cell-based
Summary of the method: (§1)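 Cells kept in log phase in RPMI-1640 with 10% FBS and 1% penicillin-streptomycin, humidified 5% CO2/95% air, 37 °C. Viability read by CellTiter 96 aqueous proliferation assay (microplate optical density). Drug-treated optical densities compared with untreated controls; IC50 obtained by nonlinear regression.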

[2] = test system: U373 MG; assay: Inhibitory activity against U373-MG (human, glioblastoma) cell line; type: functional, cell-based, U-373MG ATCC
Summary of the method: (§2)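 Maintained in log phase in MEM with 10% FBS and 1% penicillin-streptomycin at 37 °C in humidified 5% CO2. Cell proliferation read with CellTiter 96 aqueous assay by optical density. Treated versus untreated control; IC50 calculated by nonlinear regression.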

[3] = test system: SK-LU-1; assay: Inhibitory activity against SK-LU-1 (human,lung,adenocarcinoma) cell line; type: functional, cell-based; summary of the method: as §2
[4] = test system: CEM-SS; assay: Inhibitory activity against CEM-SS (human T-4 lymphoblastoid clone) cell line; type: functional, cell-based; summary of the method: as §1
[5] = test system: HT-29; assay: Inhibitory activity against HT-29 (human,colon,adenocarcinoma) cell line; type: functional, cell-based
Summary of the method: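 Colon line kept in log phase in McCoy's 5A modified medium with 10% FBS and 1% penicillin-streptomycin, 37 °C, 5% CO2 humidified. Proliferation measured by CellTiter 96 aqueous assay (optical density) against untreated cells; IC50 fitted by nonlinear regression.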

[6] = test system: MCF7; assay: Inhibitory activity against MCF-7/WT-2'' (human, breast carcinoma) cell line; type: functional, cell-based
Summary of the method: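 MCF7/WT-2' grown in log phase in D-MEM/F-12 with 10% FBS, 10 μg/mL insulin and 1% penicillin-streptomycin, 37 °C, 5% CO2. Read-out was CellTiter 96 aqueous proliferation assay (optical density) versus untreated control. IC50 derived by nonlinear regression.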

[7] = test system: SCC-25; assay: Inhibitory activity against SCC-25 (human, squamous cell carcinoma, tongue) cell line; type: functional, cell-based
Summary of the method: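 SCC-25 cultured in log phase in DMEM with 10% FBS, 400 ng/mL hydrocortisone and 1% penicillin-streptomycin, humidified 5% CO2/95% air, 37 °C. CellTiter 96 aqueous assay, optical density compared with untreated cells; IC50 from nonlinear regression.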

[8] = test system: BXPC-3; assay: Inhibitory activity against BxPC3 (human,pancreas,adenocarcinoma) cell line; type: functional, cell-based
Summary of the method: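 BxPC3 grown in log phase in RPMI-1640 plus 10% FBS, 10 mM HEPES, 1.5 g/L NaHCO3, sodium pyruvate and 1% penicillin-streptomycin, at 37 °C under 5% CO2. CellTiter 96 aqueous proliferation readout by optical density. Treated wells compared with untreated controls; IC50 from nonlinear regression.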

[9] = test system: BG-1 cell line; assay: Inhibitory activity against BG-1 (human, […] adenocarcinoma) cell line; type: functional, cell-based; summary of the method: as §1
[10] = test system: HeLa; assay: Inhibitory activity against HeLa (human, epitheloid carcinoma, cervix) cell line; type: functional, cell-based
Summary of the method: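 HeLa maintained in log phase in DMEM, 10% FBS, 1% penicillin-streptomycin, humidified 5% CO2 at 37 °C. Growth quantified with CellTiter 96 aqueous assay by microplate optical density. Values expressed relative to untreated controls; IC50 by nonlinear regression.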

IC50 [1] [nM]	IC50 [2] [nM]	IC50 [3] [nM]	IC50 [4] [nM]	IC50 [5] [nM]	IC50 [6] [nM]	IC50 [7] [nM]	IC50 [8] [nM]	IC50 [9] [nM]	IC50 [10] [nM]	Compound
67300										CCCCCCCCCCCCSCC(COP(=O)(O)OCC1OC(n2ccc(N)nc2=O)[C@@H](O)C1O)OCCCCCCCCCC (some centres not stated)
1800	290	1120	600	750	1730	590	1590	1840	690	CCCCCCCCCCCCSCC(COP(=O)(O)OC[C@H]1O[C@@H](n2ccc(N)nc2=O)C(F)(F)[C@@H]1O)OCCCCCCCCCC (some centres not stated)
760										Nc1ccn([C@@H]2O[C@H](CO)[C@@H](O)[C@@H]2O)c(=O)n1 [CYTARABINE]
330	130	55	30	43	1660	47	160	680	8	Nc1ccn([C@@H]2O[C@H](CO)[C@@H](O)C2(F)F)c(=O)n1 [GEMCITABINE]
